SMARCA2 act = increases SMARCA2 function in MMTV reporter cells; AID 652017; MG213 cells, MMTV-luciferase reporter, dexamethasone, overnight; activation, % at 9.1 µM; 370,000 compounds, 1% hits; in the data active = activation above about 7.8%;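 note: 0% = vehicle wells and 100% = reference activator wells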
ASAP1 GAP inh = blocks human ASAP1-stimulated Arf1 GTP hydrolysis | GDP FP detection | inhibition, % at 16.5 µM | Q9ULH1 | 360,000 compounds, 0.19% hits; in the data active = inhibition above about 25%;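 note: 0% = vehicle with enzyme and substrate and 100% = no enzyme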
Target sequence (Q9ULH1 325-724 limits assumed): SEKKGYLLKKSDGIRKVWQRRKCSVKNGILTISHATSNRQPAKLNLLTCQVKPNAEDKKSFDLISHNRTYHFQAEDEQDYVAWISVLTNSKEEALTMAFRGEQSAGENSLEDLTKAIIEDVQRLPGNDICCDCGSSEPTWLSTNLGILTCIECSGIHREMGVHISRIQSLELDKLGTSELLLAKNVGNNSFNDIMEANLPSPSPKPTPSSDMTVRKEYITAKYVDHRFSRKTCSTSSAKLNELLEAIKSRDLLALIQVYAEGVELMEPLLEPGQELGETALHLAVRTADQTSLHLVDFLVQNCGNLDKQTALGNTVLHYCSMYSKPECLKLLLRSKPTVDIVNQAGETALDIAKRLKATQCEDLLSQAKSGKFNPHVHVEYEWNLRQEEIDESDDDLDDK
ARFGAP1 inhibitor = inhibitors of rat ARFGAP1 | inhibition, % at 16.5 µM | AID 651572 | Q62848 | 360,000 compounds, 0.26% hits | Arfgap1-stimulated ARF1 GTP hydrolysis, GDP FP detection;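 active = inhibition above a per-plate limit, mean inhibition of low control wells plus 3 SD, cut at about 25% in these data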;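 note: 0% = DMSO wells with enzyme and 100% = wells lacking Arfgap1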
Target sequence (Q62848 1-136 limits assumed): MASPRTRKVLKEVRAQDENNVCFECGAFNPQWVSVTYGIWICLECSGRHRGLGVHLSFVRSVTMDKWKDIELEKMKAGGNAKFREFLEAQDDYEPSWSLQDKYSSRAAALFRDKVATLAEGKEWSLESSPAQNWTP
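Material – truncated rat Arfgap1 GAP domain · Buffer or medium – HEPES-based buffer, pH 7.5 · Reagent – human ARF1(Δ1-17)-GTP substrate · Dosing – 16.5 µM single point, 1.26% DMSO · Schedule – GTP hydrolysis reaction 2 h at 25 °C · Technique – GDP detection by fluorescence polarization · Benchmarks – No-Arfgap1 wells (100%) versus DMSO full-reaction wells (0%) · Repeats – single replicate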
esBAF inh = inhibitors of esBAF chromatin remodeling in mouse ES cells. 350,000 compounds, 2% hits. Bmi1-luciferase knock-in reporter, 24 h; 100% = twice the neutral-well signal. AID 602393. reporter increase, % at 12.5 µM; in the data active = activation above about 40%; inconclusive = no clear call, values can overlap the other calls;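 note: 0% = median of the plate's neutral control wells and 100% = double that signal; a rise in the Bmi1 reporter signal indicates esBAF inhibition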
esBAF Ring1 qPCR = de-represses Ring1 in mouse ESCs, confirming esBAF inhibition. 550 tested, under 10 active. mouse ESC E14, Ring1 mRNA RT-qPCR fold change. AID 743176. shares compounds with esBAF inh. fold change at 33 µM;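 active = Ring1 gene expression raised more than 2-fold over untreated cells in both replicates at either tested dose; inconclusive = only one replicate above 2-fold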;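 note: Ring1 transcript normalised to actin housekeeping signal by TaqMan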
esBAF Fgf4 qPCR = esBAF inhibition confirmed by Fgf4 repression. shares compounds with esBAF inh. mouse ESC E14, Fgf4 mRNA qPCR fold change; hits give low values. Fgf4 expression fold change at 33 µM. 550 compounds, 4% hits;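 active = Fgf4 expression under 0.8 fold of control in both repeat measurements at one or both tested doses; inconclusive = under 0.8 fold in just a single repeat measurement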;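 note: Fgf4 transcript normalised to actin in duplex TaqMan qPCR; cells exposed to compound for 24 h before lysis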
esBAF Bmi1 qPCR = confirmation of esBAF inhibitors: Bmi1 de-repression in mouse ESCs; shares compounds with esBAF inh; mouse ESE14 ES cells, Bmi1 mRNA qPCR fold; hits give high values; fold change at 33 µM; 550 tested, under 10 active; AID 743180;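 active = Bmi1 expression fold change above 6 at either tested concentration, seen in replicate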;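 note: higher fold means more Bmi1 de-repression and stronger esBAF inhibition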
A549 cytotox = kills or reduces viability of A549 cells. shares compounds with esBAF inh. A549 cytotoxicity, plate reader. cell viability change % (negative = cytotoxic), % at 25 µM, hits read low. 550 tested, under 10 active; call rule not given here
HepG2 cytotox SP = HepG2 cell cytotoxicity at single point. 550 compounds, 4% hits. plate reader; hits give low values. shares compounds with esBAF inh. AID 743189. activity change, negative = inhibition, % at 25 µM; in the data active = activity change below about -50%
HEK293 tox SP = HEK293 cell cytotoxicity at single point | shares compounds with esBAF inh | plate reader | activity change, negative = inhibition, % at 25 µM, hits read low | 550 compounds, 3% hits | AID 743190; in the data active = activity change below about -38%, passing the limit was not always enough
* marks the source's active call; other numbers are inactive results; u = inconclusive; x = no result given. Compounds with a hit are over-represented: about 2.6% of the library has one in this group of screens.

SMILES	SMARCA2 act	ASAP1 GAP inh	ARFGAP1 inhibitor	esBAF inh	esBAF Ring1 qPCR	esBAF Fgf4 qPCR	esBAF Bmi1 qPCR	A549 cytotox	HepG2 cytotox SP	HEK293 tox SP
COc1cccc(NC(=O)c2ccccc2Br)c1	2.7	-2.3	-2.8	56.7*	1.31	1.01	1.41	-7.6	-23.1	-11.7
O=C(N/N=C/c1cccs1)c1cccc2cc[nH]c12	7.3	8.4	6.1	56.9*	1.36	1.07	1.25	-16.2	19.7	1.4
Nc1n[nH]c(N)c1N=Nc1ccc(Cl)cc1	-2.0	9.5	2.4	52.8*	1.4	1.07	1.87	0.2	3.3	4.8
Cc1ccnc2nc(C(=O)Nc3ccc(S(=O)(=O)N4CCCC4)cc3)nn12	-4.9	7.8	-6.6	x	x	x	x	x	x	x
C[C@@H]1CCCCO[C@H](CN(C)C(=O)Nc2ccc3c(c2)OCO3)[C@H](C)CN([C@H](C)CO)C(=O)c2cc(NC(=O)c3ccncc3)ccc2O1	x	x	x	30.2	x	x	x	x	x	x
CCOc1ccc(C(=O)NNC2CC(=O)N(Cc3ccc(Cl)cc3)C2=O)cc1OC (configuration not stated)	0.7	5.5	4.0	x	x	x	x	x	x	x
Oc1ccc(-c2csc(-c3cccnc3)n2)cc1O	-0.1	-2.5	2.1	x	x	x	x	x	x	x
COc1ccccc1C(=O)Oc1ccccc1C(=O)Nc1ccccc1	5.9	-7.5	-10.6	68.6*	1.17	0.954	1.39	-14.5	-23.4	-16.0
C(=N\n1cnnc1)/c1cn(Cc2ccccc2)c2ccccc12	0.7	-4.8	-2.5	2.6	x	x	x	x	x	x
COc1cc(C=O)c(Br)cc1OCc1ccc(C)cc1	1.2	14.1	-12.5	81.4*	1.54	1.12	1.87	-5.1	2.7	-10.9
COc1ccc(-c2cn3c(C)c(C(=O)NC(C)(C)C)sc3n2)cc1	2.5	-3.5	-5.8	72.3*	0.823	0.901	1.94	2.9	-11.7	-7.5
C[C@H]1CN([C@@H](C)CO)C(=O)c2cc(C#Cc3cccnc3)cnc2O[C@@H]1CN(C)C(=O)CC1CC1	x	x	x	-8.3	x	x	x	x	x	x
CC(=O)c1cccc(NC(=O)N2CCCc3ccccc32)c1	0.3	0.2	9.6	15.7	x	x	x	x	x	x
CCOC(=O)c1c(C)[nH]c(C(=O)COC(=O)C2CC2)c1C	6.9	0.5	-2.8	u	x	x	x	x	x	x
O=C(Nc1cccc(O)c1)c1cc(-c2ccccc2Cl)on1	-1.9	7.4	-0.6	-7.9	x	x	x	x	x	x
COc1ccc(-c2cc3ccc(OCC(C)=O)cc3oc2=O)cc1	4.9	-16.9	0.8	18.3	x	x	x	x	x	x
C[C@@H]1CN([C@@H](C)CO)C(=O)c2cc(C#CC(C)(C)O)cnc2O[C@H]1CN(C)C(=O)C1CCC1	x	x	x	2.4	x	x	x	x	x	x
O=C1Nc2ccccc2CCc2ccccc21	1.2	10.9	-3.5	5.4	x	x	x	x	x	x
CCCc1nc2c3ccccc3ccn2c1Cc1ccc(C)cc1	2.8	2.5	-8.8	100.7*	1.34	0.963	1.93	-4.5	-56.2*	-13.2
c1ccc(-c2cc3ccccc3[nH]2)cc1	-1.3	-0.2	-4.6	54.3*	0.96	1.15	1.2	-2.9	-23.9	-16.5
Cc1ccc(Cl)c2c(N=Nc3ccccc3)c(O)[nH]c12	2.3	-6.7	-12.5	57.6*	1.49	0.98	1.56	3.5	24.3	-9.1
Nc1n[nH]c(-c2ccc(F)cc2)n1	4.9	2.5	-3.0	0.2	x	x	x	x	x	x
COc1cccc(OCc2cc(C(=O)N(C)C3CCCCC3)no2)c1	6.9	7.1	-4.7	79.9*	1.12	0.943	1.57	-10.6	16.5	-21.6
